{"source": "ChEMBL document CHEMBL1147152", "about": "“Radiolabeled phenethylguanidines: novel imaging agents for cardiac sympathetic neurons and adrenergic tumors” (J Med Chem, 2007)", "key": {"Heart": {"system": "Heart", "test": "Neuronal drug uptake rate in isolated Sprague-Dawley rat heart", "assay_type": "ADME, tissue-based", "method_in_brief": "(§1)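 Isolated working rat heart perfused with Krebs-Henseleit bicarbonate buffer plus 5 mM glucose, gassed 95% O₂/5% CO₂, with 54 μM corticosterone to block uptake-2. After 30 min stabilization, 10 min constant infusion of ¹¹C tracer (2.0-12.0 μCi/mL perfusate), then 120 min washout. Whole-heart activity read by coincidence CsF detectors and converted to apparent distribution volume. K_up (mL/min/g wet) taken as the linear slope of the 1-4 min infusion data. Clearance half-time (hr) from multi-exponential fit of the washout phase.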"}, "[1]": {"test": "Drug clearance rate in isolated Sprague-Dawley rat heart", "assay_type": "ADME, tissue-based", "method_in_brief": "as §1"}, "Adrenal medulla": {"system": "Adrenal medulla", "test": "Biodistribution in adrenal medulla of Sprague-Dawley rat at 50 to 350 uCi, iv", "assay_type": "ADME, organism-based", "settings": "in vivo"}, "Liver": {"system": "Liver", "test": "Biodistribution in liver of Sprague-Dawley rat at 50 to 350 uCi, iv", "assay_type": "ADME, organism-based", "settings": "in vivo"}, "Lung": {"system": "Lung", "test": "Biodistribution in lung of Sprague-Dawley rat at 50 to 350 uCi, iv", "assay_type": "ADME, organism-based", "settings": "in vivo"}, "[2]": {"test": "Ratio of drug level in heart to blood in macaque rhesus monkey at 4.8 mCi, iv", "assay_type": "ADME, organism-based, Macaca mulatta"}, "Rhesus monkey [3]": {"system": "Rhesus monkey", "test": "Ratio of drug level in heart to liver in macaque rhesus monkey at 4.8 mCi, iv", "assay_type": "ADME, organism-based, Macaca mulatta", "settings": "in vivo"}, "Muscle tissue": {"system": "Muscle tissue", "test": "Biodistribution in muscle of Sprague-Dawley rat at 50 to 350 uCi, iv", "assay_type": "ADME, organism-based", "settings": "in vivo"}, "[4]": {"test": "Biodistribution in left ventricle of Sprague-Dawley rat at 50 to 350 uCi, iv", "assay_type": "ADME, organism-based, Heart left ventricle", "settings": "in vivo"}, "Blood": {"system": "Blood", "test": "Biodistribution in blood of Sprague-Dawley rat at 50 to 350 uCi, iv", "assay_type": "ADME, organism-based", "settings": "in vivo"}, "Spleen": {"system": "Spleen", "test": "Biodistribution in spleen of Sprague-Dawley rat at 50 to 350 uCi, iv", "assay_type": "ADME, organism-based", "settings": "in vivo"}, "Rhesus monkey [5]": {"system": "Rhesus monkey", "test": "Ratio of drug level in heart to liver in macaque rhesus monkey at 4.9 mCi, iv", "assay_type": "ADME, organism-based, Macaca mulatta", "settings": "in vivo"}, "[6]": {"test": "Ratio of drug level in heart to blood in macaque rhesus monkey at 5.4 mCi, iv", "assay_type": "ADME, organism-based, Macaca mulatta", "method_in_brief": "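Rhesus monkey PET: 5.4 mCi of the [¹¹C] tracer, given as an intravenous bolus via catheter to a 5.3 kg animal. Images were reconstructed by OSEM/3D-MAP, and tissue ratios were taken from the dynamic myocardial kinetics.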"}, "PC-12 [7]": {"system": "PC-12", "test": "Drug uptake in heart of rat PC12 cells xenografted BALB/c nu/nu mouse at 0.34 mCi at 60 mins", "settings": "in vivo, 1 h"}, "PC-12 [8]": {"system": "PC-12", "test": "Drug uptake in tumor of rat PC12 cells xenografted BALB/c nu/nu mouse at 0.34 mCi within 10 mins", "settings": "in vivo"}}}
{"smiles": "N=[11C](N)NCCc1ccc(I)cc1", "values": [{"measurement": "Kup", "setting": "Heart", "value": 0.56, "unit": "mL/min/g"}, {"measurement": "half-life", "setting": "[1]", "value": 1.9, "unit": "h"}]}
{"smiles": "COc1ccc(CCN[11C](=N)N)cc1", "values": [{"measurement": "Kup", "setting": "Heart", "value": 0.73, "unit": "mL/min/g"}, {"measurement": "half-life", "setting": "[1]", "value": 2.3, "unit": "h"}]}
{"smiles": "N=[11C](N)NCCc1ccc(F)cc1", "values": [{"measurement": "Kup", "setting": "Heart", "value": 0.63, "unit": "mL/min/g"}, {"measurement": "half-life", "setting": "[1]", "value": 4.4, "unit": "h"}]}
{"smiles": "N=[11C](N)NCCc1cccc(I)c1", "values": [{"measurement": "Kup", "setting": "Heart", "value": 1.1, "unit": "mL/min/g"}, {"measurement": "half-life", "setting": "[1]", "value": 2.4, "unit": "h"}]}
{"smiles": "N=[11C](N)NCCc1cccc(O)c1", "values": [{"measurement": "Drug uptake", "setting": "Adrenal medulla", "value": 0.88, "unit": "% ID/g"}, {"measurement": "Kup", "setting": "Heart", "value": 1.96, "unit": "mL/min/g"}, {"measurement": "Drug uptake", "setting": "Liver", "value": 0.89, "unit": "% ID/g"}, {"measurement": "Drug uptake", "setting": "Lung", "value": 0.74, "unit": "% ID/g"}, {"measurement": "Kp", "setting": "[2]", "value": 4.7}, {"measurement": "Ratio", "setting": "Rhesus monkey [3]", "value": 4.4}, {"measurement": "Drug uptake", "setting": "Muscle tissue", "value": 0.07, "unit": "% ID/g"}, {"measurement": "Drug uptake", "setting": "[4]", "value": 2.28, "unit": "% ID/g"}, {"measurement": "half-life", "setting": "[1]", "value": "> 102", "unit": "h"}, {"measurement": "Drug uptake", "setting": "Blood", "value": 0.07, "unit": "% ID/g"}, {"measurement": "Drug uptake", "setting": "Spleen", "value": 0.63, "unit": "% ID/g"}]}
{"smiles": "N=[11C](N)NCCc1ccccc1", "note": "[[11C]PHENETHYLGUANIDINE]", "values": [{"measurement": "Kup", "setting": "Heart", "value": 1.56, "unit": "mL/min/g"}, {"measurement": "half-life", "setting": "[1]", "value": 3.3, "unit": "h"}]}
{"smiles": "N=[11C](N)NCC(O)c1cccc(O)c1", "note": "(centres undefined)", "values": [{"measurement": "Drug uptake", "setting": "Adrenal medulla", "value": 0.36, "unit": "% ID/g"}, {"measurement": "Kup", "setting": "Heart", "value": 0.3, "unit": "mL/min/g"}, {"measurement": "Ratio", "setting": "Rhesus monkey [5]", "value": 0.6}, {"measurement": "Drug uptake", "setting": "Liver", "value": 2.71, "unit": "% ID/g"}, {"measurement": "Drug uptake", "setting": "Lung", "value": 0.75, "unit": "% ID/g"}, {"measurement": "Drug uptake", "setting": "Muscle tissue", "value": 0.07, "unit": "% ID/g"}, {"measurement": "Drug uptake", "setting": "[4]", "value": 1.17, "unit": "% ID/g"}, {"measurement": "half-life", "setting": "[1]", "value": "> 152", "unit": "h"}, {"measurement": "Drug uptake", "setting": "Blood", "value": 0.14, "unit": "% ID/g"}, {"measurement": "Drug uptake", "setting": "Spleen", "value": 0.63, "unit": "% ID/g"}]}
{"smiles": "[11CH3]NC[C@H](O)c1ccc(O)c(O)c1", "note": "[[11C]EPINEPHRINE]", "values": [{"measurement": "Drug uptake", "setting": "Adrenal medulla", "value": 0.61, "unit": "% ID/g"}, {"measurement": "Drug uptake", "setting": "Liver", "value": 1.95, "unit": "% ID/g"}, {"measurement": "Drug uptake", "setting": "Lung", "value": 0.39, "unit": "% ID/g"}, {"measurement": "Drug uptake", "setting": "Muscle tissue", "value": 0.22, "unit": "% ID/g"}, {"measurement": "Drug uptake", "setting": "[4]", "value": 2.14, "unit": "% ID/g"}, {"measurement": "Drug uptake", "setting": "Blood", "value": 0.13, "unit": "% ID/g"}, {"measurement": "Drug uptake", "setting": "Spleen", "value": 0.64, "unit": "% ID/g"}]}
{"smiles": "N=[11C](N)NCCc1cccc(F)c1", "values": [{"measurement": "Kup", "setting": "Heart", "value": 0.24, "unit": "mL/min/g"}, {"measurement": "half-life", "setting": "[1]", "value": 1.9, "unit": "h"}]}
{"smiles": "N=[11C](N)NCCc1cc(O)ccc1F", "values": [{"measurement": "Drug uptake", "setting": "Adrenal medulla", "value": 0.46, "unit": "% ID/g"}, {"measurement": "Kup", "setting": "Heart", "value": 0.49, "unit": "mL/min/g"}, {"measurement": "Drug uptake", "setting": "Liver", "value": 0.92, "unit": "% ID/g"}, {"measurement": "Drug uptake", "setting": "Lung", "value": 0.34, "unit": "% ID/g"}, {"measurement": "Drug uptake", "setting": "Muscle tissue", "value": 0.06, "unit": "% ID/g"}, {"measurement": "Drug uptake", "setting": "[4]", "value": 1.01, "unit": "% ID/g"}, {"measurement": "half-life", "setting": "[1]", "value": "> 20", "unit": "h"}, {"measurement": "Drug uptake", "setting": "Blood", "value": 0.07, "unit": "% ID/g"}, {"measurement": "Drug uptake", "setting": "Spleen", "value": 0.43, "unit": "% ID/g"}]}
{"smiles": "C[C@H](N[11CH3])[C@H](O)c1cccc(O)c1", "values": [{"measurement": "Drug uptake", "setting": "Lung", "value": 0.4, "unit": "% ID/g"}, {"measurement": "Drug uptake", "setting": "Muscle tissue", "value": 0.17, "unit": "% ID/g"}, {"measurement": "Drug uptake", "setting": "Blood", "value": 0.08, "unit": "% ID/g"}, {"measurement": "Kp", "setting": "[6]", "value": 4.5}]}
{"smiles": "N=[11C](N)NCCc1ccc(O)cc1", "values": [{"measurement": "Drug uptake", "setting": "Adrenal medulla", "value": 1.17, "unit": "% ID/g"}, {"measurement": "Kup", "setting": "Heart", "value": 1.64, "unit": "mL/min/g"}, {"measurement": "Drug uptake", "setting": "Liver", "value": 0.84, "unit": "% ID/g"}, {"measurement": "Drug uptake", "setting": "Lung", "value": 0.68, "unit": "% ID/g"}, {"measurement": "Drug uptake", "setting": "PC-12 [7]", "value": 17, "unit": "% ID/g"}, {"measurement": "Drug uptake", "setting": "Muscle tissue", "value": 0.14, "unit": "% ID/g"}, {"measurement": "Drug uptake", "setting": "[4]", "value": 3.3, "unit": "% ID/g"}, {"measurement": "half-life", "setting": "[1]", "value": "> 45", "unit": "h"}, {"measurement": "Drug uptake", "setting": "Blood", "value": 0.16, "unit": "% ID/g"}, {"measurement": "Drug uptake", "setting": "Spleen", "value": 0.97, "unit": "% ID/g"}, {"measurement": "Drug uptake", "setting": "PC-12 [8]", "value": 29, "unit": "% ID/g"}]}
{"smiles": "N=[11C](N)NCCc1ccc(F)c(O)c1", "values": [{"measurement": "Drug uptake", "setting": "Adrenal medulla", "value": 0.56, "unit": "% ID/g"}, {"measurement": "Kup", "setting": "Heart", "value": 0.72, "unit": "mL/min/g"}, {"measurement": "Drug uptake", "setting": "Liver", "value": 1.22, "unit": "% ID/g"}, {"measurement": "Drug uptake", "setting": "Lung", "value": 0.56, "unit": "% ID/g"}, {"measurement": "Drug uptake", "setting": "Muscle tissue", "value": 0.07, "unit": "% ID/g"}, {"measurement": "Drug uptake", "setting": "[4]", "value": 1.77, "unit": "% ID/g"}, {"measurement": "half-life", "setting": "[1]", "value": "> 73", "unit": "h"}, {"measurement": "Drug uptake", "setting": "Blood", "value": 0.08, "unit": "% ID/g"}, {"measurement": "Drug uptake", "setting": "Spleen", "value": 0.52, "unit": "% ID/g"}]}
{"smiles": "N=[11C](N)NC[C@H](O)c1ccccc1", "values": [{"measurement": "Drug uptake", "setting": "Adrenal medulla", "value": 0.53, "unit": "% ID/g"}, {"measurement": "Kup", "setting": "Heart", "value": 0.42, "unit": "mL/min/g"}, {"measurement": "Drug uptake", "setting": "Liver", "value": 3.91, "unit": "% ID/g"}, {"measurement": "Drug uptake", "setting": "Lung", "value": 0.86, "unit": "% ID/g"}, {"measurement": "Drug uptake", "setting": "Muscle tissue", "value": 0.1, "unit": "% ID/g"}, {"measurement": "Drug uptake", "setting": "[4]", "value": 1.91, "unit": "% ID/g"}, {"measurement": "half-life", "setting": "[1]", "value": 22, "unit": "h"}, {"measurement": "Drug uptake", "setting": "Blood", "value": 0.09, "unit": "% ID/g"}, {"measurement": "Drug uptake", "setting": "Spleen", "value": 0.88, "unit": "% ID/g"}]}
{"smiles": "N=[11C](N)NCCc1ccccc1F", "values": [{"measurement": "Kup", "setting": "Heart", "value": 1.76, "unit": "mL/min/g"}, {"measurement": "half-life", "setting": "[1]", "value": 2.3, "unit": "h"}]}
